Test results reported in ChEMBL document CHEMBL1157029, “Synthesis, characterization and in vitro pharmacology of novel pregabalin derivatives” (Eur J Med Chem, 2010).

species on record: Rattus norvegicus; assay: Inhibition of [3H]gabapentin binding to voltage gated calcium channel alpha2delta from rat cerebral cortex at 10 uM by scintillation counting; format: tissue-based
Procedure, shortened: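 Single test concentration, in duplicate. Membranes were incubated 60 min at 22 °C with 10 nM [3H]gabapentin in 10 mM Hepes/Tris pH 7.4. Nonspecific binding was defined with excess unlabelled gabapentin, and filters were counted by scintillation. Compound came from DMSO stock with a final 100-fold dilution in the well. Result given as % inhibition of control specific binding.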

In order of rising inhibition:
1. CC(C)C[C@H](CN)CC(=O)N[C@H]1C(O)O[C@H](CO)[C@H](O)[C@@H]1O (some centres undefined)  9%
2. CC(C)C[C@H](CN)CC(=O)N[C@@H]1C(O)O[C@H](CO)[C@@H](O)[C@@H]1O (some centres undefined)  14%
3. CC(C)C[C@H](CN)CC(=O)N[C@@H]1O[C@H](CO)[C@@H](O)[C@H](O)[C@H]1O  17%
4. CC(C)C[C@H](CN)CC(=O)NCCc1c[nH]c2ccccc12  18%
5. CC(C)C[C@H](CN)CC(=O)N[C@H]1C(O)O[C@H](CO)[C@@H](O)[C@@H]1O (some centres undefined)  18%
6. CC(C)C[C@H](CN)CC(=O)NCCc1c[nH]c2ccc(O)cc12  51%
7. CC(C)C[C@H](CN)CC(=O)O  92%

target: not listed separately; assay: Displacement of [3H]gabapentin binding to voltage gated calcium channel alpha2delta from rat cerebral cortex by scintillation counting; format: tissue-based
Procedure, shortened: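 Membranes were incubated 60 min at 22 °C with 10 nM [3H]gabapentin ± test compound in 10 mM Hepes/Tris pH 7.4. Nonspecific binding was taken with excess unlabelled gabapentin. Filter-bound radioactivity was counted by scintillation. Compounds were diluted from DMSO stocks, 100-fold into the well. Duplicates. IC50 came from a competition curve of specific binding; gabapentin was the reference in each run.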

CC(C)C[C@H](CN)CC(=O)NCCc1c[nH]c2ccc(O)cc12 gave an IC50 of 13 µM.

For CC(C)C[C@H](CN)CC(=O)NCCc1c[nH]c2ccc(O)cc12, the Ki was 11 µM.
